SMILES strings stand for the structures.

One assay has as its system Plasmodium falciparum. Briefly: Antimalarial activity against ring stage chloroquine-resistant Plasmodium falciparum W2 preincubated for 48 hrs measured after 48 hrs in presence of 10% human serum by YOYO-1 dye-based FACS analysis. The assay is classed as functional. The procedure, abridged:
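Sorbitol-synchronized ring-stage W2 parasites at 0.1% parasitemia grown 48 h in RPMI-1640 + 10% human serum under 3% O2/6% CO2/91% N2 with inhibitors (from 1000× DMSO stocks), no media change. Fixed 48 h in 1% formaldehyde/PBS pH 7.4 at room temperature. Stained with 1 nM YOYO-1 in 0.1% Triton X-100/PBS. Parasitemia read by flow cytometry.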
Background: Flow cytometry measures light scatter and fluorescence of single cells or particles in a stream.
Usually MIC99 stands for an inhibitory concentration at the 99% level, which refers to growth in some studies and to a panel of isolates in others. Regarding `CC(=O)c1ccc(NC(=O)C(CC(C)C)N(C(=O)c2ccccc2)S(=O)(=O)c2ccc([N+](=O)[O-])cc2)cc1` (stereo not given), the MIC99 came to 0.06 µM.
The same measure, in the same setting: for `CC(=O)c1ccc(NC(=O)C(Cc2ccccc2)N(C(=O)c2ccccc2)S(=O)(=O)c2ccc(C)cc2)cc1` (stereo not given) the value was 0.78 µM.
Still for that read-out and setting: to `CCC(C)C(C(=O)Nc1ccc(C(C)=O)cc1)N(C(=O)c1ccccc1)S(=O)(=O)c1ccc(C)cc1` (stereo not given) belongs 5.11 µM; to `CC(=O)c1ccc(NC(=O)C2CC(O)CN2S(=O)(=O)c2ccc(C)cc2)cc1` (stereo not given), 2.27 µM; to `CC(=O)c1ccc(NC(=O)C2CC(O)CN2S(=O)(=O)c2ccc([N+](=O)[O-])cc2)cc1` (stereo not given), 0.32 µM.
On the same count and under the same terms, for `CC(=O)c1ccc(NC(=O)C(C(C)C)N(C(=O)c2ccccc2)S(=O)(=O)c2ccc([N+](=O)[O-])cc2)cc1` (stereo not given) the value was 1.57 µM.

Tested on in another assay: not listed separately
Briefly: Antioxidant activity assessed as inhibition of DPPH radical generation at 5 mg/ml after 20 mins under dark condition by UV-Visible spectrophotometric analysis relative to control. Type of assay: functional. In a few lines:
(§1)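 Test compounds were made up in ethanol at 1.0, 2.0, 3.0, 4.0 and 5.0 mg/mL (solution concentrations before mixing). 1 mL of each was shaken with 4 mL of 0.1 mM ethanolic DPPH and kept in the dark at room temperature for 20 min. The decrease in A517 was read against an ethanol baseline. A DPPH blank had no compound. Scavenging % = [(Ac − As)/Ac] × 100.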
For orientation: DPPH is a stable violet radical that fades when it is reduced.
What is called inhibition is how much of the control response was suppressed. On to `CC(=O)c1ccc(NC(=O)C(CC(C)C)N(C(=O)c2ccccc2)S(=O)(=O)c2ccc([N+](=O)[O-])cc2)cc1` (stereo not given), for which the inhibition came to 81.3%.
On the same count and under the same terms, to `CC(=O)c1ccc(NC(=O)C(Cc2ccccc2)N(C(=O)c2ccccc2)S(=O)(=O)c2ccc(C)cc2)cc1` (stereo not given) belongs 53.6%; to `CCC(C)C(C(=O)Nc1ccc(C(C)=O)cc1)N(C(=O)c1ccccc1)S(=O)(=O)c1ccc(C)cc1` (stereo not given), 47.3%.
On the same count and under the same terms, for `CC(=O)c1ccc(NC(=O)C2CC(O)CN2S(=O)(=O)c2ccc(C)cc2)cc1` (stereo not given) the value was 13%; for `CC(=O)c1ccc(NC(=O)C2CC(O)CN2S(=O)(=O)c2ccc([N+](=O)[O-])cc2)cc1` (stereo not given), 70.7%.
Regarding `CC(=O)c1ccc(NC(=O)C(C(C)C)N(C(=O)c2ccccc2)S(=O)(=O)c2ccc([N+](=O)[O-])cc2)cc1` (stereo not given), the inhibition came to 27.4%.

Tested on in the next assay: not listed separately
In words: Antioxidant activity assessed as inhibition of DPPH radical generation at 2 mg/ml after 20 mins under dark condition by UV-Visible spectrophotometric analysis relative to control. Type of assay: functional. In a few lines: as §1
Consider `CC(=O)c1ccc(NC(=O)C(Cc2ccccc2)N(C(=O)c2ccccc2)S(=O)(=O)c2ccc(C)cc2)cc1` (stereo not given), for which the inhibition came out at 32.7%.
With `CCC(C)C(C(=O)Nc1ccc(C(C)=O)cc1)N(C(=O)c1ccccc1)S(=O)(=O)c1ccc(C)cc1` (stereo not given), the inhibition is 25.7%.
Still for that read-out and setting: for `CC(=O)c1ccc(NC(=O)C2CC(O)CN2S(=O)(=O)c2ccc(C)cc2)cc1` (stereo not given) the value was 12.5%.
With `CC(=O)c1ccc(NC(=O)C(C(C)C)N(C(=O)c2ccccc2)S(=O)(=O)c2ccc([N+](=O)[O-])cc2)cc1` (stereo not given), the inhibition amounted to 29.8%.

Tested on in the next assay: not listed separately
Briefly: Antioxidant activity assessed as inhibition of DPPH radical generation at 1 mg/ml after 20 mins under dark condition by UV-Visible spectrophotometric analysis relative to control. Type of assay: functional. In a few lines: as §1
For the compound `CC(=O)c1ccc(NC(=O)C(CC(C)C)N(C(=O)c2ccccc2)S(=O)(=O)c2ccc([N+](=O)[O-])cc2)cc1` (stereo not given), the inhibition amounted to 45%.
With `CC(=O)c1ccc(NC(=O)C(Cc2ccccc2)N(C(=O)c2ccccc2)S(=O)(=O)c2ccc(C)cc2)cc1` (stereo not given), the inhibition is 25.4%.
Same read-out and setting: to `CCC(C)C(C(=O)Nc1ccc(C(C)=O)cc1)N(C(=O)c1ccccc1)S(=O)(=O)c1ccc(C)cc1` (stereo not given) belongs 18.6%.
Still for that read-out and setting: for `CC(=O)c1ccc(NC(=O)C2CC(O)CN2S(=O)(=O)c2ccc(C)cc2)cc1` (stereo not given) the value was 12.4%; for `CC(=O)c1ccc(NC(=O)C2CC(O)CN2S(=O)(=O)c2ccc([N+](=O)[O-])cc2)cc1` (stereo not given), 43.2%.
With `CC(=O)c1ccc(NC(=O)C(C(C)C)N(C(=O)c2ccccc2)S(=O)(=O)c2ccc([N+](=O)[O-])cc2)cc1` (stereo not given), the inhibition is 29.8%.

Tested on in another assay: not listed separately
Briefly: Antioxidant activity assessed as inhibition of DPPH radical generation at 3 mg/ml after 20 mins under dark condition by UV-Visible spectrophotometric analysis relative to control. The assay is classed as functional. The procedure, abridged:
as §1
On to `CC(=O)c1ccc(NC(=O)C(CC(C)C)N(C(=O)c2ccccc2)S(=O)(=O)c2ccc([N+](=O)[O-])cc2)cc1` (stereo not given), for which the inhibition was found to be 62.3%.
On the same count and under the same terms, to `CC(=O)c1ccc(NC(=O)C(Cc2ccccc2)N(C(=O)c2ccccc2)S(=O)(=O)c2ccc(C)cc2)cc1` (stereo not given) belongs 39.6%; to `CCC(C)C(C(=O)Nc1ccc(C(C)=O)cc1)N(C(=O)c1ccccc1)S(=O)(=O)c1ccc(C)cc1` (stereo not given), 33.4%.
Take `CC(=O)c1ccc(NC(=O)C2CC(O)CN2S(=O)(=O)c2ccc(C)cc2)cc1` (stereo not given): the inhibition was 12.7%.
Same read-out and setting: to `CC(=O)c1ccc(NC(=O)C2CC(O)CN2S(=O)(=O)c2ccc([N+](=O)[O-])cc2)cc1` (stereo not given) belongs 58.7%; to `CC(=O)c1ccc(NC(=O)C(C(C)C)N(C(=O)c2ccccc2)S(=O)(=O)c2ccc([N+](=O)[O-])cc2)cc1` (stereo not given), 29.8%.

Tested on in the next assay: not listed separately
Briefly: Antioxidant activity assessed as inhibition of DPPH radical generation at 4 mg/ml after 20 mins under dark condition by UV-Visible spectrophotometric analysis relative to control. The assay is classed as functional. In a few lines: as §1
With `CC(=O)c1ccc(NC(=O)C(CC(C)C)N(C(=O)c2ccccc2)S(=O)(=O)c2ccc([N+](=O)[O-])cc2)cc1` (stereo not given), the inhibition is 71%.
Still for that read-out and setting: to `CC(=O)c1ccc(NC(=O)C(Cc2ccccc2)N(C(=O)c2ccccc2)S(=O)(=O)c2ccc(C)cc2)cc1` (stereo not given) belongs 48.5%.
The same measure, in the same setting: for `CCC(C)C(C(=O)Nc1ccc(C(C)=O)cc1)N(C(=O)c1ccccc1)S(=O)(=O)c1ccc(C)cc1` (stereo not given) the value was 41%; for `CC(=O)c1ccc(NC(=O)C2CC(O)CN2S(=O)(=O)c2ccc(C)cc2)cc1` (stereo not given), 12.9%.
For `CC(=O)c1ccc(NC(=O)C2CC(O)CN2S(=O)(=O)c2ccc([N+](=O)[O-])cc2)cc1` (stereo not given), the inhibition is 60.1%.
On to `CC(=O)c1ccc(NC(=O)C(C(C)C)N(C(=O)c2ccccc2)S(=O)(=O)c2ccc([N+](=O)[O-])cc2)cc1` (stereo not given), for which the inhibition stood at 27.2%.

Tested on in a further assay: not listed separately
Briefly: Antioxidant activity assessed as DPPH radical scavenging activity after 20 mins under dark condition by UV-Visible spectrophotometric analysis. Type of assay: functional. The procedure, abridged: as §1
Usually IC50 stands for the concentration needed to halve the response being measured. On to `CC(=O)c1ccc(NC(=O)C(CC(C)C)N(C(=O)c2ccccc2)S(=O)(=O)c2ccc([N+](=O)[O-])cc2)cc1` (stereo not given), for which the IC50 is 8.4 mM.
`CC(=O)c1ccc(NC(=O)C(Cc2ccccc2)N(C(=O)c2ccccc2)S(=O)(=O)c2ccc(C)cc2)cc1` (stereo not given): the IC50 stood at 7.6 mM.
On the same count and under the same terms, to `CCC(C)C(C(=O)Nc1ccc(C(C)=O)cc1)N(C(=O)c1ccccc1)S(=O)(=O)c1ccc(C)cc1` (stereo not given) belongs 10 mM; to `CC(=O)c1ccc(NC(=O)C2CC(O)CN2S(=O)(=O)c2ccc(C)cc2)cc1` (stereo not given), 25 mM; to `CC(=O)c1ccc(NC(=O)C2CC(O)CN2S(=O)(=O)c2ccc([N+](=O)[O-])cc2)cc1` (stereo not given), 7.1 mM.
Consider `CC(=O)c1ccc(NC(=O)C(C(C)C)N(C(=O)c2ccccc2)S(=O)(=O)c2ccc([N+](=O)[O-])cc2)cc1` (stereo not given), for which the IC50 was 6.8 mM.

Values taken from ChEMBL document CHEMBL4033670, “Synthesis, characterization, molecular docking and in vitro antimalarial properties of new carboxamides bearing sulphonamide” (Eur J Med Chem, 2017).
